Results: ChEMBL document CHEMBL4513216, “Probing the Open Global Health Chemical Diversity Library for Multistage-Active Starting Points for Next-Generation Antimalarials” (ACS Infect Dis, 2020)

Test: Toxicity liver stage against HepG2, at 10uM
Assay type: cell-based
Set-up: test concentration 10 uM, cell line HepG2-A16-CD81EGFP
Conditions: human, HepG2-A16-CD81EGFP cells; read-out: INHIBITION
Summary of the method: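 Uninfected HepG2-A16-CD81EGFP cells, 3 × 10^3 per well, 1536-well, plated on prespotted compound at 10 μM final, parasite-free screening media added to match infected plates; puromycin 10 μM positive, DMSO 0.5% negative; run in parallel with 48 h PbLuc assay at 37 °C, 5% CO2; viability by CellTiter-Glo luminescence, normalized to controls.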

| Compound | cytotoxicity at 10 µM [%] |
| --- | --- |
| O=C([C@@H]1Cc2[nH]cnc2CN1C(=O)NC1CCCCC1)N1CCCC1 | 6.06 |
| CN1C[C@@H](F)[C@@H](OCc2nc3ccc(C#N)cc3[nH]2)C1 | 0.434 |
| Cc1cc(NCCO)nc(-c2ccccc2O)n1 | 14.1 |
| O=S(=O)(NCCn1ccc(-c2ccncc2)n1)C1CC1 | 0.794 |
| CC(=O)N1CCOC2(CCCN(C(=O)CCN3CCCCC3)C2)C1 (stereo unspecified) | -2.51 |
| Cc1cc(C)cc(C(=O)N2CCCC3(CCCC(=O)N3C)C2)c1 (stereo unspecified) | 5.06 |
| Cc1ccc(N2CC[C@H](O)[C@@H]2Cc2cnn(C)c2)nn1 | 0.434 |
| CCN(C)c1ncnc2c1CCN(C(=O)c1ccc(C)o1)CC2 | -0.796 |
| Cc1ccc(C)c(C(NC(=O)C(C)(C)C)c2cccnc2)c1 (stereo unspecified) | -3.7 |
| Cc1nc(CN2CCCn3c(nc(Cn4ccnc4)cc3=O)C2)cs1 | -5.67 |
| CCC(C)c1noc(C2CCN(C(=O)c3ccccn3)CC2)n1 (stereo unspecified) | 4.59 |
| O=C(NC1CCCC1)c1cnn2c(-c3ccco3)ccnc12 | 10.2 |
| CCN1C(=O)C(C)(C)c2cc(NC(=O)c3ccco3)ccc21 | -10.2 |
| Cc1cc(N2CCC(O)(CN(C)C(=O)CCN)CC2)c2cnccc2n1 | -3.3 |
| O=C(c1cc(C2CC2)n[nH]1)N1C[C@H]2CC[C@](O)(c3ccccc3F)[C@H]2C1 | 7.66 |
| Cc1nc2cc(-c3nccn3C)nn2c(N2CCCC(CO)C2)c1C (stereo unspecified) | -4.38 |
| Cc1ccc(CNc2nc(O)cc(C3CC(=O)N(C)C3)n2)cc1 (stereo unspecified) | -17.8 |
| COCCNC(=O)CCNc1ccc(Cl)cn1 | -5.22 |
| CC(c1ccco1)N(C(=O)COc1ccc(C#N)cc1)C1CC1 (stereo unspecified) | -6.6 |
| CCCN(Cc1nnnn1C1CC1)CC1COc2ccccc2O1 (stereo unspecified) | 2.04 |
| COc1ccc(-c2noc(CCC(=O)N3CCOCC3(C)C)n2)cc1 | 6.99 |
| Cc1nc2n(n1)CC(NCCCc1nc(-c3cccs3)no1)CC2 (stereo unspecified) | -4.38 |
| Cc1ccc(-c2ncc(CN3CCN(S(N)(=O)=O)CC3)s2)o1 | -3.41 |

| Compound | cytotoxicity at 10 µM [%] |
| --- | --- |
| CC(CO)NC(=O)Nc1ccc(CC#N)cc1 (stereo unspecified) | -3.39 |
| C=C(C)CN(CC)C(=O)c1cc(Cl)ccc1NS(C)(=O)=O | 7.17 |
| CCN1CCN(C(=O)c2ccc(OC)nn2)c2ccccc21 | -1.78 |
| COC(=O)c1ccc(Cl)c(S(=O)(=O)Nc2ccc(F)c(C(N)=O)c2)c1 | 3.68 |
| Cc1noc(C)c1CN1CCCC1C(=O)OCc1ccccc1 (stereo unspecified) | 3.23 |
| O=C(c1ccc(NCc2cccc(F)c2)cc1)N1CCCC1 | 10.1 |
| CC(CS(C)(=O)=O)NC(=O)N1CC2(CCCC2)c2ccccc21 (stereo unspecified) | -4.34 |
| Cc1nnc(CN(Cc2ccco2)Cc2cccc3c2OCO3)n1C | -0.535 |
| COCc1ccccc1C(=O)NCC(O)c1ccc(Cl)s1 (stereo unspecified) | -6.63 |
| Cc1nc(-c2cccc(C#N)c2)nn1CC1(O)CCCCC1 | -2.62 |
| COc1c(C)cnc(CNC(=O)c2cc(C)nc3c2c(C)nn3C)c1C | -1.28 |
| CC(C)(C)OC(=O)NCC1CCCCN1Cc1cccnc1 (stereo unspecified) | -0.502 |
| Cc1cc(C)n(CC2CCCCN2CC(=O)Nc2nnc(C)s2)n1 (stereo unspecified) | 0.668 |
| OCC1(NCc2cnc(-c3ccccn3)s2)CCOCC1 | 9.32 |
| O=C(NCC(F)(F)F)C1CSCN1S(=O)(=O)c1cccc(F)c1 (stereo unspecified) | 18.7 |
| COCC(=O)NC1CCCN(c2ccc(C)cc2)C1=O (stereo unspecified) | -0.82 |
| C[S+]([O-])c1ccc(NC(=O)CC2=CCCCC2)cc1 (stereo unspecified) | 0.304 |
| COCCCNC(=O)CN1CCOC(c2ccccc2)C1 (stereo unspecified) | 18.6 |
| CC(C)CCN(C(=O)c1cc2c([nH]c1=O)CCCC2=O)C1CC1 | -2.98 |
| COCCN(Cc1ccco1)Cc1nc(-c2ccc(C)c(F)c2)no1 | 3.68 |
| Cc1cc(CS(=O)(=O)N(C)C(C)c2ccc(F)cc2)on1 (stereo unspecified) | 6.72 |
| CCc1cnc(CNc2ccc(C(=O)NCc3ccco3)cc2C)o1 | -0.375 |
| CC(C)c1nsc(N2CCS(=O)(=O)CC2)n1 | -2.41 |

| Compound | cytotoxicity at 10 µM [%] |
| --- | --- |
| CS(=O)(=O)NC1CCN(C(=O)c2[nH]c3ccc(Cl)cc3c2Cl)CC1 | 16.3 |
| CC(C)CCN1CCN(C(=O)c2c[nH]c(=O)[nH]2)CC1 | -6.49 |
| CCCNC(=O)CN1CCC(NCc2csc(C(C)C)n2)CC1 | -1.4 |
| CCn1nc(C(C)C)cc1C(=O)N1CCOc2ccc(OC)cc21 | 9.27 |
| CCOc1ccc(CN2C(=O)CC(CC)(CC)C2=O)nc1 | 5.73 |
| O=C(CNc1ccc(OCC2CCOCC2)cc1)NCc1ccco1 | 3.43 |
| COCCOc1ncccc1NCc1nc2ccccc2n1C | 5.95 |
| CCC(C)NS(=O)(=O)Cc1cccc(NC(=O)C(C)C)c1 (stereo unspecified) | 5.36 |
| CCc1nc2n(n1)CCCC2NC(=O)Nc1ccc(SC)c(F)c1 (stereo unspecified) | 5.08 |
| COC(=O)CN(Cc1ccccc1C)C(=O)CCCNC(=O)C1CC1 | -13.4 |
| Cc1ccc(NC(=O)CCc2ccco2)cc1N1CCOC1=O | -8.43 |
| Cc1cc(C)n(CC2CCCCN2CC(=O)Nc2cccnc2)n1 (stereo unspecified) | 6.46 |
| CN1CC(C(=O)NC(C)(C)C)CC1=O (stereo unspecified) | -3.36 |
| CN(C)CCN1CCO[C@@H]2CCN(C(=O)c3cccn3C)CC[C@H]21 | 7.17 |
| CN1CCC(Cc2noc(-c3cn(Cc4ccccc4Cl)nn3)n2)CC1 | -3.28 |
| CS(=O)(=O)Cc1nc(C2CC2)nn1-c1ccccn1 | 1.87 |
| OC1(CN2CCC(Oc3cccnc3)CC2)CNCCOC1 (stereo unspecified) | 5.92 |
| CN(Cc1nncn1C)c1nccc(N2CCC(O)CC2)n1 | -1.78 |
| O=C(N[C@H]1CN(C2CCOCC2)C[C@@H]1C1CC1)c1cc(O)no1 | 8.4 |
| Cc1cc(CN2CC[C@@H]3[C@@H](CCC(=O)N3CCc3c[nH]cn3)C2)oc1C | -0.466 |
| CN1CCCN(C(=O)c2nc3sccn3c2-c2ncc[nH]2)CC1 | -4.34 |
| O=C1CCCN1CCCNCc1cc(O)c2cccc(F)c2n1 | -1.16 |
| CC(C)Cc1ncc2c(n1)CN(c1cc(N)nc(N)n1)C2 | -6.27 |

| Compound | cytotoxicity at 10 µM [%] |
| --- | --- |
| CN(C)CCN1CC2(CCN(C(=O)c3cnccn3)CC2)OC1=O | 9 |
| O=C(C1NCCc2[nH]cnc21)N1CCC2(CC1)CNc1ccccc12 (stereo unspecified) | 1.04 |
| CC(C)Oc1cccc(C(=O)Nc2nncs2)c1 | -3.49 |
| Cn1nccc1C(=O)N1CCCN(CCCc2ccccc2)CC1 | -2.45 |
| Cc1ocnc1C(=O)N1CCC(c2nccn2Cc2ccncc2)CC1 | -8.26 |
| CCc1nc(C)c([C@H]2CN(C)C[C@@H]2C(=O)NC(C)(C)c2ccccc2)[nH]1 | 2.12 |
| CN(Cc1nc(-c2cccnc2)no1)C(=O)c1cccn1C | -2.85 |
| O=C(C(O)c1ccccc1Cl)N1CCCN(Cc2cccnc2)CC1 (stereo unspecified) | 5.5 |
| O=C(c1ccc2ccccc2c1)C1CCCN(C(=O)Cn2cncn2)C1 (stereo unspecified) | 2.6 |
| CCC(=O)Nc1cccc(OCC(=O)N2CC=CC2C(C)C)c1 (stereo unspecified) | -0.115 |
| COc1ccc(OCc2nc(C(=O)N3C[C@H](O)[C@@H](N(C)C)C3)co2)cc1 | -1.74 |
| CCc1nc(-c2cccc(C(=O)O)c2)no1 | -10 |
| O=C(c1ccoc1)N1CCC(Nc2cccnn2)CC1 | -5.85 |
| Cn1c(CN2CCOC(CNc3cccnn3)C2)nnc1C1CC1 (stereo unspecified) | 5.18 |
| Cc1cnc(C(=O)N2CCCCC2c2nc(C)cs2)cn1 (stereo unspecified) | -15.3 |
| CC(C(=O)NCCCN1CCN(c2ccccc2)CC1)n1cncn1 (stereo unspecified) | -5.93 |
| Cc1noc(C)c1CN1CCCC1c1c(C)nn(C)c1Cl (stereo unspecified) | -2 |
| CN(CC(=O)N1CCC(COc2ccccc2)CC1)c1cnccn1 | -10.7 |
| Cc1nc(CN2CCCN(C(=O)c3cnccn3)CC2)cs1 | -9.51 |
| COc1cc(C(=O)N2CCCC(n3cncn3)C2)ccc1C (stereo unspecified) | -3.86 |
| CCOCC(O)CN1CCN(C(=O)Cc2cccc(Cl)c2)CC1 (stereo unspecified) | -7.69 |
| Cn1cc(C(=O)NCC2CCN(C(=O)NC3CC3)CC2)cn1 | 2.05 |
| COc1ccc(CC(=O)N2CCC(Nc3ccc(C)nn3)CC2)cc1 | -5.34 |

| Compound | cytotoxicity at 10 µM [%] |
| --- | --- |
| CC(C)c1nc(CN(C)C2CCN(CCc3ccncc3)C2)no1 (stereo unspecified) | -28.4 |
| CCc1nc(CN(C)C2CCN(CCCOc3ccccc3)C2)no1 (stereo unspecified) | 0.141 |
| CCC1CCCCN1C(=O)c1ccnc(N(C)C)c1 (stereo unspecified) | -0.743 |
| CC(=O)N(Cc1ncc(C)o1)C1CCN(Cc2cc(C)on2)C1 (stereo unspecified) | -5.03 |
| CCc1nnc(CNC2CCCN(Cc3noc(C4CC4)n3)C2)o1 (stereo unspecified) | -5.46 |
| Cc1cc(CN(C)C(=O)c2ccc(F)cc2F)no1 | -6.47 |
| CCCc1n[nH]c(C2CN(C(=O)c3ccco3)CCO2)n1 (stereo unspecified) | -2.7 |
| COc1cccc(COCC(=O)N2CCN(CC(C)(C)O)CC2)c1 | -5.64 |
| CC(C)NC(=O)Cn1cc(-c2ccccc2)cn1 | -0.577 |
| O=C(CCNC(=O)c1ccoc1)Nc1c(F)cccc1F | 1.35 |
| CN(C)CCNC(=O)C1Cc2nc(-c3ccsc3)sc2N1CC1CC1 (stereo unspecified) | 3.54 |
| O=C1N(Cc2cccc(F)c2)CCC12CCN(c1ccccn1)CC2 | -1.16 |
| CN(C)c1cccc(C(=O)N2CCCC2c2ncc3c(n2)CCNC3)c1 (stereo unspecified) | -9.97 |
| CC(C)CN1CCC2(CCN(Cc3ccc(F)cc3)CC2)C1=O | 5.71 |
| O=C(c1ccnnc1)N1C[C@H](Oc2ccccn2)[C@H]2OCCC[C@H]21 | -0.00736 |
| Cc1cc(C(=O)N2CCc3nc(C4CCCN4)ncc3C2)cs1 (stereo unspecified) | 2.56 |
| O=C(C1CCCCC1)N1C[C@@H]2CCN(c3cnccn3)C[C@@H]2C1 | 5.68 |
| CC1CCN(c2nc3cn(C4CCS(=O)(=O)C4)c(=O)c-3c[nH]2)CC1 (stereo unspecified) | -14.2 |
| COc1cc(C(=O)N2C[C@@H]3CC[C@H]2CN(Cc2cscn2)C3)ccn1 | 3.2 |
